# Laboratory results reported in ChEMBL document CHEMBL1152298 (J Med Chem, 2008).
# The source made the active and inactive calls. The rule behind the calls is not given here.
# Legend:
# [1] = target: GABA A receptor alpha-3/beta-2/gamma-2 (Rattus norvegicus, UniProt P18508+P20236+P63138); assay: Displacement of [3H]Ro-151788 from benzodiazepine binding site of GABAA alpha-3-beta-2-gamma-2 receptor expressed in HEK293T cells; type: cell-based, HEK-293T
# Method in brief: (§1)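 α2 or α3 subunits were co-transfected with β2 and γ2, all in pRK5, into HEK293T cells by CaHPO4 precipitation at 4 μg per subunit. Membranes were prepared at 48 h. IC50 came from a one-site competition fit and was converted to Ki by Cheng-Prusoff. Mean ± SD of ≥3 experiments.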
# [2] = target: GABA A receptor alpha-2/beta-2/gamma-2 (Rattus norvegicus, UniProt P18508+P23576+P63138); assay: Displacement of [3H]Ro-151788 from benzodiazepine binding site of GABAA alpha-2-beta-2-gamma-2 receptor expressed in HEK293T cells; type: cell-based, HEK-293T; method in brief: as §1
# [3] = Displacement of [3H]Ro-151788 from benzodiazepine binding site of GABAA alpha-1-beta-2-gamma-2 D56C receptor mutant expressed in HEK293T cells; type: cell-based; settings: hek-293t
# [4] = Displacement of [3H]Ro-151788 from benzodiazepine binding site of GABAA alpha-1-beta-2-gamma-2 A79C receptor mutant expressed in HEK293T cells; type: cell-based; settings: hek-293t
# [5] = Displacement of [3H]Ro-151788 from benzodiazepine binding site of GABAA alpha-1-beta-2-gamma-2 T81C receptor mutant expressed in HEK293T cells; type: cell-based; settings: hek-293t
# [6] = Displacement of [3H]Ro-151788 from benzodiazepine binding site of GABAA alpha-1-beta-2-gamma-2 T126C receptor mutant expressed in HEK293T cells; type: cell-based; settings: hek-293t
# [7] = Displacement of [3H]Ro-151788 from benzodiazepine binding site of GABAA alpha-1-beta-2-gamma-2 M130C receptor mutant expressed in HEK293T cells; type: cell-based; settings: hek-293t
# [8] = Displacement of [3H]Ro-151788 from benzodiazepine binding site of GABAA alpha-1-beta-2-gamma-2 R132C receptor mutant expressed in HEK293T cells; type: cell-based; settings: hek-293t
# [9] = Displacement of [3H]Ro-151788 from benzodiazepine binding site of GABAA alpha-1-beta-2-gamma-2 L140C receptor mutant expressed in HEK293T cells; type: cell-based; settings: hek-293t
# [10] = Displacement of [3H]Ro-151788 from benzodiazepine binding site of GABAA alpha-1-beta-2-gamma-2 T142C receptor mutant expressed in HEK293T cells; type: cell-based; settings: hek-293t
# [11] = Displacement of [3H]Ro-151788 from benzodiazepine binding site of GABAA alpha-1-beta-2-gamma-2 […] receptor mutant expressed in HEK293T cells; type: cell-based; settings: hek-293t
# [12] = Displacement of [3H]Ro-151788 from benzodiazepine binding site of GABAA alpha-1-beta-2-gamma-2 R185C receptor mutant expressed in HEK293T cells; type: cell-based; settings: hek-293t
# [13] = Displacement of [3H]Ro-151788 from benzodiazepine binding site of GABAA alpha-1-beta-2-gamma-2 R194C receptor mutant expressed in HEK293T cells; type: cell-based; settings: hek-293t
# Method in brief: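 Transiently expressed in HEK293T (CaHPO4 transfection, equal α/β/γ DNA, 4 μg/subunit; cysteine-mutant γ2L with WT α1, β2). […] One-site competition fit for IC50; Ki by Cheng-Prusoff; mean ± SD, three experiments in triplicate; mutant/WT Ki ratio.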
# [14] = Displacement of [3H]Ro15-1788 from benzodiazepine binding site of GABAA alpha-1 F99C beta2gamma2 receptor mutant expressed in HEK293T cells; type: cell-based; settings: hek-293t
# [15] = Displacement of [3H]Ro15-1788 from benzodiazepine binding site of GABAA alpha-1 G157C beta2gamma2 receptor mutant expressed in HEK293T cells; type: cell-based; settings: hek-293t
# [16] = Displacement of [3H]Ro-151788 from benzodiazepine binding site of GABAA alpha1 A160C beta2gamma2 receptor mutant expressed in HEK293T cells; type: cell-based; settings: hek-293t
# [17] = Displacement of [3H]Ro15-1788 from benzodiazepine binding site of GABAA alpha1 T162C beta-2-gamma-2 receptor mutant expressed in HEK293T cells; type: cell-based; settings: hek-293t
# Method in brief: (§2)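 Cysteine mutant α1 subunit made by recombinant PCR, co-transfected with WT β2 and γ2L (equal DNA ratios, 4 μg/subunit, CaHPO4 method) into HEK293T cells; membranes harvested 48 h post-transfection. One-site competition fit; Ki by Cheng-Prusoff; three experiments in triplicate, mean ± SD.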
# [18] = Displacement of [3H]Ro15-1788 from benzodiazepine binding site of GABAA alpha-1 G200C beta2gamma2 receptor mutant expressed in HEK293T cells; type: cell-based; settings: hek-293t
# [19] = Displacement of [3H]Ro-151788 from benzodiazepine binding site of GABAA alpha1 V202C beta2gamma2 receptor mutant expressed in HEK293T cells; type: cell-based; settings: hek-293t
# [20] = Displacement of [3H]Ro-151788 from benzodiazepine binding site of GABAA alpha1 S204C beta2gamma2 receptor mutant expressed in HEK293T cells; type: cell-based; settings: hek-293t
# [21] = Displacement of [3H]Ro-151788 from benzodiazepine binding site of GABAA alpha1 S205C beta2gamma2 receptor mutant expressed in HEK293T cells; type: cell-based; settings: hek-293t
# [22] = Displacement of [3H]Ro15-1788 from benzodiazepine binding site of GABAA alpha-1 T206C beta2gamma2 receptor mutant expressed in HEK293T cells; type: cell-based; settings: hek-293t
# [23] = Displacement of [3H]Ro15-1788 from benzodiazepine binding site of GABAA alpha-1 V211C beta2gamma2 receptor mutant expressed in HEK293T cells; type: cell-based; settings: hek-293t; method in brief: as §2
# HEK-293T [24] = assay: Displacement of [3H]Ro-151788 from benzodiazepine binding site of GABAA alpha-1-beta-2-gamma-2 F77C receptor mutant expressed in HEK293T cells; type: cell-based
# Method in brief: (§3)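 HEK293T cells in MEM with 10% FBS were transiently transfected by CaHPO4 precipitation with α1, β2 and γ2L subunits (WT or PCR-made, sequence-verified cysteine mutant) in pUNIV, using equal ratios at 4 μg per subunit. Membranes were harvested at 48 h. […] Ki was derived from a one-site fit using Cheng-Prusoff. Mean ± SD, three experiments in triplicate.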
# HEK-293T [25] = assay: Displacement of [3H]Ro-151788 from benzodiazepine binding site of GABAA alpha1 D97C beta2gamma2 receptor mutant expressed in HEK293T cells; type: cell-based; method in brief: as §3
# HEK-293T [26] = assay: Displacement of [3H]Ro15-1788 from benzodiazepine binding site of GABAA alpha1 Y209C beta2gamma2 receptor mutant expressed in HEK293T cells; type: cell-based; method in brief: as §3
# Chain of GABA A receptor alpha-2/beta-2/gamma-2 (P18508 whole entry): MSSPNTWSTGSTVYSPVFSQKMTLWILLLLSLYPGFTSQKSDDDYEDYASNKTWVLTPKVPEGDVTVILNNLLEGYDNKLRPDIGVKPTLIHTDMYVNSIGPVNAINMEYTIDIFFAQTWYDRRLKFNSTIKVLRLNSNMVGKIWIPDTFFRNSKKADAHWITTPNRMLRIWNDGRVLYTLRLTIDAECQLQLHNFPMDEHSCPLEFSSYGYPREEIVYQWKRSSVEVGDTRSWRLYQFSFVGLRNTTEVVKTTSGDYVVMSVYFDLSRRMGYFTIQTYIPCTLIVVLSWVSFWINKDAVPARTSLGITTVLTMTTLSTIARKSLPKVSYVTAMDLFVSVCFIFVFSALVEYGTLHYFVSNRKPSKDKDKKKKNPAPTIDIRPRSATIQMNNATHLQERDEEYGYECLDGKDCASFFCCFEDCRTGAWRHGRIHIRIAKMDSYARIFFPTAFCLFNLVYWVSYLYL
# Chain of GABA A receptor alpha-2/beta-2/gamma-2 (P23576 whole entry): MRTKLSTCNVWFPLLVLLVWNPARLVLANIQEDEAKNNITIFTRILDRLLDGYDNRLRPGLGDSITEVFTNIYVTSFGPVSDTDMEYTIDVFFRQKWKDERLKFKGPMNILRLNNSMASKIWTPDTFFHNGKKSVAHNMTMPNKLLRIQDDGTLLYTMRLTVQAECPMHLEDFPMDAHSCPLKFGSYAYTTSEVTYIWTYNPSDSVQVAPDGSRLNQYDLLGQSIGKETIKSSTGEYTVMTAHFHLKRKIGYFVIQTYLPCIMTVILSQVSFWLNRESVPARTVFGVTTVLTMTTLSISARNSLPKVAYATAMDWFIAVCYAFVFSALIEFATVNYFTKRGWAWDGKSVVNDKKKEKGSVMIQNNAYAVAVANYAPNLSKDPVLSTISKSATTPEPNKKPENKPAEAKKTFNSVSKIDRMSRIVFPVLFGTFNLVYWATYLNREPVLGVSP
# Chain of GABA A receptor alpha-2/beta-2/gamma-2 (P63138 whole entry): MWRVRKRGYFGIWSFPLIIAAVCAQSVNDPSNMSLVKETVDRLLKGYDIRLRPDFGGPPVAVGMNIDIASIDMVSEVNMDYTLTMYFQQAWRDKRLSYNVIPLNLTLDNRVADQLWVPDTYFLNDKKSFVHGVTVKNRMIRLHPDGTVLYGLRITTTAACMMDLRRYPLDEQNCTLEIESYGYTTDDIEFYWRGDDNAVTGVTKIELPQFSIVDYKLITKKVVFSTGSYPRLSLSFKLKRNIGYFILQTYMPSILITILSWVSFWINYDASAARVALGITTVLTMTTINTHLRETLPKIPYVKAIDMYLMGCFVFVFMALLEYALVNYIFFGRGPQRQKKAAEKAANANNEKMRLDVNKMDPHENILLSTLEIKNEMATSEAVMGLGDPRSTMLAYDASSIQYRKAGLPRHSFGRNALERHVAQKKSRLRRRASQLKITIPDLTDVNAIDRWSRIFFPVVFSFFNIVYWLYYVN
# Chain of GABA A receptor alpha-3/beta-2/gamma-2 (P18508 whole entry): as the sequence (P18508 whole entry) above
# Chain of GABA A receptor alpha-3/beta-2/gamma-2 (P20236 whole entry): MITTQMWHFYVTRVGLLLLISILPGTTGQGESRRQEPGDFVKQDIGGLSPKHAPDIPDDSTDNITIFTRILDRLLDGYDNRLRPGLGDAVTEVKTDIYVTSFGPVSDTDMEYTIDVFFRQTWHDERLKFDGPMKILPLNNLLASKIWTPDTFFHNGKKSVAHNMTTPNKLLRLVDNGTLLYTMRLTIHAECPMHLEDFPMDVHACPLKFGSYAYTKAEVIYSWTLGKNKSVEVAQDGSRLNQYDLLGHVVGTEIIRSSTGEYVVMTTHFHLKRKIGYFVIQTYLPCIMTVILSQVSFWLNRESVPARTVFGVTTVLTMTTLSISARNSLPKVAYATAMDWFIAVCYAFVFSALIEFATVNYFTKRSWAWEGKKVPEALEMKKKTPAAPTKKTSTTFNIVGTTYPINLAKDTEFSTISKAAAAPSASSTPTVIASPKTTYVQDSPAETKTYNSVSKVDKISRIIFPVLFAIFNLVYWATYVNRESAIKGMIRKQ
# Chain of GABA A receptor alpha-3/beta-2/gamma-2 (P63138 whole entry): as the sequence (P63138 whole entry) above
structure (smiles),measurement,setting,value
CN1CCN(C(=O)O[C@H]2c3nccnc3C(=O)N2c2ccc(Cl)cn2)CC1 [ESZOPICLONE],Ki,[1],162 nM
same,Ki,[2],114 nM
same,Ki,[3],82.4 nM
same,Ki,[4],393 nM
same,Ki,[5],75.2 nM
same,Ki,[6],71.9 nM
same,Ki,[7],102 nM
same,Ki,[8],110 nM
same,Ki,[9],46.3 nM
same,Ki,[10],503 nM
same,Ki,[11],22.4 nM
same,Ki,[12],70.9 nM
same,Ki,[13],67 nM
same,Ki,[14],407 nM
same,Ki,[15],2100 nM
same,Ki,[16],60.4 nM
same,Ki,[17],33.8 nM
same,Ki,[18],119 nM
same,Ki,[19],249 nM
same,Ki,[20],57.9 nM
same,Ki,[21],34.9 nM
same,Ki,[22],0.83 nM
same,Ki,[23],62.4 nM
CCOC(=O)c1ncn2c1CN(C)C(=O)c1cc(F)ccc1-2 [FLUMAZENIL],Activity,HEK-293T [24],inactive
same,Activity,HEK-293T [25],inactive
same,Activity,HEK-293T [26],inactive
